Data published in ChEMBL document CHEMBL1938352, “Discovery of potent and liver-targeted stearoyl-CoA desaturase (SCD) inhibitors in a bispyrrolidine series” (Bioorg Med Chem Lett, 2012).

Key:
Acyl-CoA desaturase 1 [1] = target: T1, Acyl-CoA desaturase 1 (Rattus norvegicus, UniProt P07308); experiment: Inhibition of SCD-1 activity in rat liver microsomes assessed as reduction in [1-14C] stearoyl CoA desaturation by scintillation counting; parameters: species or system Microsome
T1 sequence (P07308 whole entry): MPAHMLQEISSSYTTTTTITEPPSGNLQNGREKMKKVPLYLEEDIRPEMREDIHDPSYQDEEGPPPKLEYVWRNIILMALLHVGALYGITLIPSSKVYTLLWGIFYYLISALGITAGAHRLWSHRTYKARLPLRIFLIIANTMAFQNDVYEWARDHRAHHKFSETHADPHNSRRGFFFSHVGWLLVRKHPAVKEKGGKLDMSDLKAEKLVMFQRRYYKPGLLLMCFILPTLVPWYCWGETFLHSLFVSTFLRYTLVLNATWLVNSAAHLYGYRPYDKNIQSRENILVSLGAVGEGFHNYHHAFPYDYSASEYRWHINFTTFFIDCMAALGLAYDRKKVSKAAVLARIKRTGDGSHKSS
How it was run: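 The enzymatic assay used SCD-induced rat liver microsomes. IC50 values are the average of at least two independent titrations.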

Stearoyl-CoA desaturase = target: T2, Stearoyl-CoA desaturase (Homo sapiens, UniProt O00767); experiment: Inhibition of SCD-1 activity in organic anion transporting polypeptides-deficient human HepG2 cells assessed as reduction in [1-14C] stearoyl CoA desaturation by scintillation counting; format: cell-based
T2 sequence (O00767 whole entry): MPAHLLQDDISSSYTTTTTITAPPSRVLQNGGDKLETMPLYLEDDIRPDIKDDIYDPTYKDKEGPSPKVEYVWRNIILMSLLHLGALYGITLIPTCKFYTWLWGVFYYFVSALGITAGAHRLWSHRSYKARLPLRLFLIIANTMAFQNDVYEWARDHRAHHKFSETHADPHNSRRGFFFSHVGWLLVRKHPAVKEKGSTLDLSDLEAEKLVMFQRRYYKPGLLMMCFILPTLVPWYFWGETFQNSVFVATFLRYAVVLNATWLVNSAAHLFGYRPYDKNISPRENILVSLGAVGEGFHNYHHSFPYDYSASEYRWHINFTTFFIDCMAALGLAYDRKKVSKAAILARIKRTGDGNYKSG
How it was run: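 The whole-cell assay used human hepatocellular carcinoma HepG2 cells, which lack active OATPs. IC50 values are the average of at least two independent titrations.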

Acyl-CoA desaturase 1 [2] = target: T1, Acyl-CoA desaturase 1; experiment: Inhibition of SCD-1 activity in rat hepatocytes expressing organic anion transporting polypeptides assessed as reduction in [1-14C] stearoyl CoA desaturation by scintillation counting; format: cell-based, Hepatocyte
How it was run: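 The cellular assay used rat hepatocytes with functional OATPs to assess active transport. IC50 values are the average of at least two independent titrations.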

Mus musculus [3] = experiment: Antidiabetic activity in C57BL/6 mouse LPD model assessed as reduction in liver SCD activity at 4.9 uM liver concentration dosed at 2 mg/kg, po measured 3 hrs post dosing; format: functional; conditions: C57BL6, 3 h
Mus musculus [4] = experiment: Antidiabetic activity in C57BL/6 mouse LPD model assessed as reduction in liver SCD activity at 1.6 uM liver concentration dosed at 0.4 mg/kg, po measured 3 hrs post dosing; format: functional; conditions: C57BL6, 3 h
[5] = Drug level in plasma of C57BL/6 mouse at 10 mg/kg, po measured 6 hrs post dosing; format: ADME, organism-based, C57BL6; parameters: dose 10 mg/kg, route oral; conditions: read-out: Drug uptake
How it was run: (§1)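 Tissue distribution was measured in mice given 10 mg/kg PO, n = 2. Liver, plasma and Harderian gland drug concentrations were measured 6 h post dose. Liver/plasma and liver/Harderian ratios were taken from these concentrations.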

[6] = Ratio of drug uptake in liver to plasma of C57BL/6 mouse at 10 mg/kg, po measured 6 hrs post dosing; format: ADME, organism-based, C57BL6; parameters: dose 10 mg/kg, route oral; how it was run: as §1
Mus musculus [7] = experiment: Antidiabetic activity in po dosed C57BL/6 mouse LPD model assessed as reduction in liver SCD activity measured 3 hrs post dosing; conditions: C57BL6, Liver
[8] = AUC (0 to 6 hrs) in C57BL/6 mouse at 10 mg/kg, po; format: ADME, organism-based, C57BL6; parameters: time < 6 hr, dose 10 mg/kg, route oral; conditions: plasma
How it was run: (§2)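 C57BL6 mice were dosed orally at 10 mg/kg. Drug exposure was measured over 0–6 h to give AUC_0–6h, and oral bioavailability (F) was also determined.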

[9] = Oral bioavailability in C57BL/6 mouse at 10 mg/kg; format: ADME, organism-based, C57BL6; conditions: in vivo; how it was run: as §2
[10] = Drug level in liver of C57BL/6 mouse at 10 mg/kg, po measured 6 hrs post dosing; format: ADME, organism-based, C57BL6; parameters: dose 10 mg/kg, route oral; conditions: read-out: Drug uptake; how it was run: as §1
[11] = Drug level in harderian gland of C57BL/6 mouse at 10 mg/kg, po measured 6 hrs post dosing; format: ADME, organism-based, C57BL6; parameters: dose 10 mg/kg, route oral; conditions: read-out: Drug uptake; how it was run: as §1
Acyl-CoA desaturase 1 [12] = target: T3, Acyl-CoA desaturase 1 (Mus musculus, UniProt P13516); experiment: Inhibition of mouse SCD-1
T3 sequence (P13516 whole entry): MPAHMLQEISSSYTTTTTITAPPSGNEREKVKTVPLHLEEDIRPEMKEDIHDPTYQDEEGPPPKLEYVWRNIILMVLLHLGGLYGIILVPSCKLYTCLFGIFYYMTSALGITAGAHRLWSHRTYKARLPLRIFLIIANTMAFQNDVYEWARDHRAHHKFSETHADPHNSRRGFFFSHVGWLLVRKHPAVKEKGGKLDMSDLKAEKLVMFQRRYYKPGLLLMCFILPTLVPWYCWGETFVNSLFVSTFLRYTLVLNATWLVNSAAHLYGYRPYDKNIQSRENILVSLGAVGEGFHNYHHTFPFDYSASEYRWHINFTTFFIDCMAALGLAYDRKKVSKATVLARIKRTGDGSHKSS

Mus musculus [13] = experiment: Antidiabetic activity in C57BL/6 mouse LPD model assessed as reduction in liver SCD activity at 7.7 uM liver concentration dosed at 2 mg/kg, po measured 3 hrs post dosing; format: functional; conditions: C57BL6, 3 h
Mus musculus [14] = experiment: Ratio of drug uptake in liver to harderian gland of C57BL/6 mouse at 10 mg/kg, po measured 6 hrs post dosing; conditions: in vivo
HepG2 = experiment: Ratio of IC50 for SCD-1 activity in organic anion transporting polypeptides-deficient human HepG2 cells to IC50 for SCD-1 activity in rat hepatocytes expressing organic anion transporting polypeptides; format: cell-based
How it was run: (§3)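 The fold shift is the ratio of IC50 values between two assays: rat liver microsomal enzyme, HepG2 whole cell, and OATP-containing rat hepatocytes. Each IC50 is the average of at least two independent titrations.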

[15] = target: T4, Acyl-CoA desaturase 1 (Rattus norvegicus) (UniProt P07308); experiment: Ratio of IC50 for SCD-1 activity in rat hepatocytes expressing organic anion transporting polypeptides to IC50 for SCD-1 activity in rat liver microsomes; conditions: Hepatocyte, Microsome; how it was run: as §3
T4 sequence (whole entry): T1 sequence (P07308 whole entry)

[16] = target: Acyl-CoA (8-3)-desaturase (Homo sapiens, UniProt O60427); experiment: Inhibition of human delta-5 desaturase activity in human HepG2 cells using [1-14C]-stearic acid tracer; format: cell-based
Acyl-CoA 6-desaturase = target: T5, Acyl-CoA 6-desaturase (Homo sapiens, UniProt O95864); experiment: Inhibition of human delta-6 desaturase activity in human HepG2 cells using [1-14C]-stearic acid tracer; format: cell-based
T5 sequence (O95864 whole entry): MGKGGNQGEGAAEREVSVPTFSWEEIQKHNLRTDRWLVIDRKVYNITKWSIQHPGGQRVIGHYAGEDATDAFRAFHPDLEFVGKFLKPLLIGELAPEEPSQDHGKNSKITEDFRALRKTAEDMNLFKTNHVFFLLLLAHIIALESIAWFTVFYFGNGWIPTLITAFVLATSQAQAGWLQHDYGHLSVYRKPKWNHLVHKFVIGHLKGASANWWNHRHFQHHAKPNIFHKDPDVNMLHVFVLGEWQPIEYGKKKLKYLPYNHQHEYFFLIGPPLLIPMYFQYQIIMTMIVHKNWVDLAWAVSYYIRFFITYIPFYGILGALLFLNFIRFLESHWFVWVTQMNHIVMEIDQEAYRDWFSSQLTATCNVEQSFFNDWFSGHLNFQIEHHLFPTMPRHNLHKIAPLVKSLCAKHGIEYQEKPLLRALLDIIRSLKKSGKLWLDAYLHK

Mus musculus [17] = experiment: Antidiabetic activity in C57BL/6 mouse LPD model assessed as reduction in liver SCD activity at 14.8 uM liver concentration dosed at 10 mg/kg, po measured 3 hrs post dosing; format: functional; conditions: C57BL6, 3 h
[18] = target: T6, Stearoyl-CoA desaturase 5 (Homo sapiens, UniProt Q86SK9); experiment: Inhibition of human SCD-5
T6 sequence (Q86SK9 whole entry): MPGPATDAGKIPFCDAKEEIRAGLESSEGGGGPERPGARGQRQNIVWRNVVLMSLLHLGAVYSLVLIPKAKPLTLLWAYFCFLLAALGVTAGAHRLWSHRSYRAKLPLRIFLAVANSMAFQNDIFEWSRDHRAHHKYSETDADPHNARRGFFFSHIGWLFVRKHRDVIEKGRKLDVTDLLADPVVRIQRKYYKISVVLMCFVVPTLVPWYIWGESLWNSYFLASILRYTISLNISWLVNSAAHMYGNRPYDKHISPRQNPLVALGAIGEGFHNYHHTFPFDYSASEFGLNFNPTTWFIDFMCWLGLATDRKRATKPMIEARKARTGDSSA

Acyl-CoA (8-3)-desaturase, sequence (O60427 whole entry): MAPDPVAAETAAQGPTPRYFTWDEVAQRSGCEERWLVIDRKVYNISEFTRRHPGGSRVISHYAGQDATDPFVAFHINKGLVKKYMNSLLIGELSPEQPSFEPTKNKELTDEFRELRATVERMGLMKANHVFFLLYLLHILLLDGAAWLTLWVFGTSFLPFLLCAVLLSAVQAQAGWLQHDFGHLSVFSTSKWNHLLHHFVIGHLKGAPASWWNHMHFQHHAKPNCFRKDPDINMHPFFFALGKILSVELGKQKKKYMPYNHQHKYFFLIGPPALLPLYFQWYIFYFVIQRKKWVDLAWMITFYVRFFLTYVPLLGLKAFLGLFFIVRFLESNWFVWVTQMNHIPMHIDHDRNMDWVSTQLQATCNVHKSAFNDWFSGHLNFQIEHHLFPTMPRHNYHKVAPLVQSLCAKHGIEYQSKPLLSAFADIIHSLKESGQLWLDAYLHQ

| Compound | IC50 (Acyl-CoA desaturase 1 [1]) [nM] | IC50 (Stearoyl-CoA desaturase) [nM] | IC50 (Acyl-CoA desaturase 1 [2]) [nM] | also measured |
| --- | --- | --- | --- | --- |
| O=C(O)Cn1nnc(-c2cnc(N3CC4(C3)CN(c3cc(F)ccc3Cl)C4)s2)n1 | 43 | 50900 | 103 |  |
| O=C(O)Cn1nnc(-c2cc(N3CCC(Oc4cc(F)ccc4Br)CC3)no2)n1 [MK-8245] |  |  |  | inhibition in vivo at 2 mg/kg (Mus musculus [3]): 89%; inhibition in vivo at 0.4 mg/kg (Mus musculus [4]): 49%; concentration at 6 h [5]: 30 nM; Kp at 6 h [6]: 90; ED50 (Mus musculus [7]): 1 mg/kg |
| O=C(O)Cn1nnc(-c2cnc(N3CC4(CCN(c5cc(F)ccc5Cl)CC4)C3)s2)n1 | 128 | > 100000 | 506 |  |
| O=C(O)Cn1nnc(-c2cnc(N3CCC4(CC3)CN(c3cc(F)ccc3Cl)C4)s2)n1 | 36 | > 100000 | 438 |  |
| O=C(O)Cn1nnc(-c2cnc(N3CC4CN(c5cc(F)ccc5Cl)CC4C3)s2)n1 (stereo not drawn) | 34 | 15400 | 233 |  |
| O=C(O)Cn1nnc(-c2nnc(N3CC4CN(c5cc(F)ccc5Cl)CC4C3)s2)n1 (stereo not drawn) | 59 | > 10000 | 300 |  |

Continued, in another order:

| IC50 (Acyl-CoA desaturase 1 [1]) [nM] | IC50 (Stearoyl-CoA desaturase) [nM] | IC50 (Acyl-CoA desaturase 1 [2]) [nM] | Compound | also measured |
| --- | --- | --- | --- | --- |
| 29 | 9140 | 176 | O=C(O)Cn1nnc(-c2cnc(N3C[C@@H]4C[C@H]3CN4c3cc(F)ccc3Cl)s2)n1 |  |
| 28 | 4200 | 134 | O=C(O)Cn1nnc(-c2cnc(N3CCN(c4cc(F)ccc4Cl)CC3)s2)n1 | AUC(0-t) at 6 h [8]: 0.7 µM·h; bioavailability [9]: 15%; concentration at 6 h [10]: 9300 nM; concentration at 6 h [5]: 220 nM; concentration at 6 h [11]: 50 nM; Kp at 6 h [6]: 40; IC50 (Acyl-CoA desaturase 1 [12]): 21 nM; inhibition in vivo at 2 mg/kg (Mus musculus [13]): 61%; Ratio (Mus musculus [14]): 180 |
| 24 | 9900 | 198 | O=C(O)Cn1nnc(-c2cc(N3CC4CN(c5cc(F)ccc5Cl)CC4C3)no2)n1 (stereo not drawn) | Ratio IC50 (HepG2): 50; Ratio IC50 [15]: 8; IC50 [16]: > 80000 nM; IC50 (Acyl-CoA 6-desaturase): > 80000 nM; AUC(0-t) at 6 h [8]: 2.1 µM·h; bioavailability [9]: 24%; inhibition in vivo at 10 mg/kg (Mus musculus [17]): 72%; concentration at 6 h [10]: 2700 nM; IC50 (Acyl-CoA desaturase 1 [12]): 18 nM; IC50 [18]: 242 nM |
